# Measurements from different studies.
# Protocols differ between the studies behind these lines.
# Target: Dual specificity tyrosine-phosphorylation-regulated kinase 4 (DYRK4, Homo sapiens, UniProt Q9NR20)
# Sequence (Q9NR20 1-520, as in one of the studies): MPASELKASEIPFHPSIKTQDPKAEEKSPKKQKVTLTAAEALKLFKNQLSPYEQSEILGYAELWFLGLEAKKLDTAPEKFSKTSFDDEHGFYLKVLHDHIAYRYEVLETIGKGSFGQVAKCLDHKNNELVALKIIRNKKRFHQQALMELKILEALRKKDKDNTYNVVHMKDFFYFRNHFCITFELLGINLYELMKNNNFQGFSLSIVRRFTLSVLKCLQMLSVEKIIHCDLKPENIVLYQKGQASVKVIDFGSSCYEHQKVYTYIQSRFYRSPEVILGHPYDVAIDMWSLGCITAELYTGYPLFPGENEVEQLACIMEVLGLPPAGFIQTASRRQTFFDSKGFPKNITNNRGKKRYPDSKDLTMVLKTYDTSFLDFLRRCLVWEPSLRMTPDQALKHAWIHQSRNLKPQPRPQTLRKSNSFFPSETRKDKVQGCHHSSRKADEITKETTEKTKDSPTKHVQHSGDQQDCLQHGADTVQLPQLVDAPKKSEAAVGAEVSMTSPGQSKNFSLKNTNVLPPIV
Structure (SMILES),assay,setting,measurement,value
O=C(Nc1cnn(-c2csc(C(=O)NC3COC3)c2)c1)Nc1c(F)cccc1Cl,"enzyme activity, inhibitor",5 µM,remaining activity,96.2%
O=C1NC(=O)c2cc(Nc3ccc(F)cc3)c(Nc3ccc(F)cc3)cc21,cell-free assay,0.5 µM,remaining signal,98.6%
CC(C)(C)c1nc2c(s1)c1nc(N)ncc1c1ccc(NS(=O)(=O)c3c(F)cccc3F)c(F)c12,"enzyme activity, inhibitor, radiometric",1 µM,remaining activity,92%
COc1cc2ncnc(Nc3ccc(Oc4ccccc4)c(C)c3C)c2cc1OC,"enzyme activity, inhibitor",1 µM,inhibition,-1%
CC(C)(C)c1nc(-c2cccc(NS(=O)(=O)c3c(F)cccc3F)c2F)c(-c2ccnc(N)n2)s1,"enzyme activity, inhibitor, radiometric",1 µM,remaining activity,38%
COc1cc(-c2cc(-c3ccc(N4CCNCC4)cc3)cnc2C)cc(OC)c1OC,"enzyme activity, inhibitor",0.1 µM,inhibition,2%
O=C(Nc1cnn(-c2csc(C(=O)NC3COC3)c2)c1)Nc1ccccc1Cl,"enzyme activity, inhibitor",5 µM,remaining activity,94.6%
Cn1cc(-c2cccc(N3CCc4c(sc5c4CC(C)(C)C5)C3=O)c2CO)cc(Nc2ccncn2)c1=O,"enzyme activity, inhibitor",1 µM,inhibition,2%
Cn1cnc(Br)c1C1=CN(c2ncnc3[nH]cnc23)CCS1,"enzyme activity, inhibitor, radiometric",50 nM,inhibition,14.9%
COc1cc2ncnc(Nc3ccc(Oc4ccccc4)cc3C)c2cc1OC,"enzyme activity, inhibitor",1 µM,inhibition,0%
Cn1cc(-c2cc(F)cc(N3CCn4c(cc5c4CCCC5)C3=O)c2CO)cc(Nc2ccc(N3CCN(C4COC4)CC3)cn2)c1=O,"enzyme activity, inhibitor",0.1 µM,inhibition,5%
CCCS(=O)(=O)Nc1ccc(F)c(C(=O)c2c[nH]c3ncc(-c4ccc(Cl)cc4)cc23)c1F,"enzyme activity, inhibitor",1 µM,inhibition,< 10%
O=C1Nc2ccc(Cl)cc2C1=Cc1cc(Cl)c(O)c(Cl)c1,cell-free assay,0.5 µM,remaining signal,95.7%
CC(C)(O)[C@H]1CC[C@H](Nc2ccc3ncc(-c4cccc(C(F)(F)F)c4)n3n2)CC1,"enzyme activity, inhibitor",1 µM,remaining activity,97.3%
